Screening results (PubChem)
PGC1a Ac signal = raises PGC1a acetylation signal in U2OS cells. activation, % at 15.6 µM. 0.21% of 350,000 active. U2OS PGC1a acetylation AlphaScreen, overnight;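 active means every replicate reaching activation of at least 50%, whatever the mean replicate activation; inconclusive means replicates that disagree or another doubt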;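 further: hits raise the AlphaScreen acetylation signal above neutral controls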
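detection = AlphaScreen lysate read | assay system = U2OS cells expressing flag-PGC1a plus GCN5 | input = 7000 cells/well | dosing = one concentration | times = compound overnight at 37 °C, each detection step 1 h RT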
Hep G6PC suppr = hepatocyte G6PC expression change via PGC-1a acetylation activation; primary mouse hepatocytes, G6PC mRNA qPCR, forskolin; 240 tested, under 10 active; G6PC suppression (normalized activity, % of positive control; higher = more suppression), % at 26 µM; shares compounds with PGC1a Ac signal;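 active means dose curves showing G6PC suppression whose half-maximal dose is at most twice the top valid dose; inconclusive means flat curves with moderate negative activity, or unreliable fits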;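 further: G6PC expression relative to GAPDH housekeeping gene as delta delta Ct; 0% = median of neutral control wells and 100% = median of positive control wells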
PCK1 hep suppr = PGC-1a acetylation activator altering hepatocyte PCK1 expression | shares compounds with PGC1a Ac signal | primary mouse hepatocytes, PCK1 mRNA qPCR, forskolin-stimulated | PCK1 expression decrease, unspecified at 26 µM | 230 tested, under 10 active | AID 743465;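 active means compounds lowering PCK1 expression whose fitted half-maximal concentration is at most twice the top tested dose; inconclusive means flat fit with moderate opposite-direction effect, or poor fit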;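 further: values are delta delta Ct of PCK1 relative to GAPDH; higher delta delta Ct means lower PCK1 expression so positive values indicate hits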
PGC1a hep suppr = PGC-1a acetylation activators affecting PGC-1a expression in hepatocytes; max activity (PGC-1a expression decrease), %; shares compounds with PGC1a Ac signal; AID 743467; 240 tested, under 10 active; primary mouse hepatocytes, PGC-1a mRNA qPCR, forskolin; top dose 26 µM;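 active means compound lowering PGC-1a expression with fitted half-maximal concentration at most twice its top tested dose; inconclusive means flat curve with moderate opposite-direction effect, or poor fit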;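 further: 0% = neutral control wells median and 100% = positive control wells median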
An asterisk follows results filed as active; i = inactive; ? = inconclusive; nt = not tested or not shown; [ ] = dose if it differs, or a comment. Not all results are given here.

SMILES | PGC1a Ac signal | Hep G6PC suppr | PCK1 hep suppr | PGC1a hep suppr
NC(=O)Cn1cc(C(=O)c2cccs2)c2ccccc21 | ? | nt | -14 | 26
CC(=O)N(CCC(Cc1ccccc1)c1ccc2c(c1)OCO2)Cc1ccccc1F (stereo unspecified) | -40 | nt | nt | nt
CC(C)C(=O)Nc1ccc(NC(=O)c2ccc([N+](=O)[O-])cc2Cl)cc1 | -52 | nt | nt | nt
Cc1ccc(-c2nn(C)c(=O)c3ccccc23)cc1S(=O)(=O)NCCN(C)C | -42 | nt | nt | nt
O=S(=O)(NCCSc1ccc(Cl)cc1)c1ccc(F)cc1 | -40 | nt | nt | nt
Cc1c(C(=O)NCCSCc2c(F)cccc2Cl)cnn1-c1ccc(Cl)cc1 | ? | -15 | -13 | -22
Cc1nn(CCCC(=O)O)c(C)c1[N+](=O)[O-] | -42 | nt | nt | nt
Cc1nnc(NCc2ccccc2)c2ccccc12 | ? | nt | 11 | 84
COc1ccc(OC)c(NC(=O)CSc2nnc(-c3cccnc3)s2)c1 | 85* | -9 | -11 | 55
O=C(CCCCCCC(=O)Nc1ccccc1)NO | -40 | nt | nt | nt
COc1ccc(C(CNC(=O)c2cccc(N(C)C)c2)N2CCCC2)cc1 (stereo unspecified) | -47 | 176 | 121 | 28
CN(c1ccccc1)S(=O)(=O)c1ccc(Cl)nc1 | -44 | nt | nt | nt
C[C@@H]1CN([C@@H](C)CO)C(=O)c2c(c3ccccc3n2C)-c2ccccc2CO[C@@H]1CN(C)C(=O)Nc1cccc(C(F)(F)F)c1 | 79* | 103[23.5 µM] | 45[23.5 µM] | 58
CC1CCCCC1NC(=O)C1CCN(C(=O)NC2CCCCC2)CC1 (stereo unspecified) | -51 | nt | nt | nt
C=C1C(=O)C23CCC4C(C)(C(=O)OC)CCCC4(C)C2CCC1(O)C3 (stereo unspecified) | -76 | nt | nt | nt
Cc1nnc(NC(=O)CSc2ncc(-c3ccccc3)[nH]2)s1 | -88 | nt | nt | nt
O=C(NC1CCCCCCC1O)c1ccccc1 (stereo unspecified) | -57 | nt | nt | nt
CCS(=O)(=O)Nc1ccc2c(c1)C(=O)N(C)C[C@@H](OC)[C@H](C)CN(Cc1ccccn1)[C@@H](C)CO2 | -44 | nt | nt | nt
O=C(C[C@@H]1CC[C@@H](NC(=O)C2CCC2)[C@H](CO)O1)NCC1CC1 | -56 | nt | nt | nt
COc1ccccc1-c1ccc2c(c1)C(C)(Cc1ccc(OC(F)(F)F)cc1)C(=O)N2 (stereo unspecified) | ? | -17 | 52 | 51
C[C@@H]1CN([C@@H](C)CO)C(=O)Cc2cc(NC(=O)Cc3ccccc3)ccc2O[C@H]1CN(C)C(=O)Nc1ccccc1 | -49 | -3[23.5 µM] | 17[23.5 µM] | 32
CCOC(=O)c1sc2nc(C)nc(NCc3ccccc3OC)c2c1C | -63 | 101 | 149 | 129
CCCS(=O)(=O)Nc1cccc(-c2nc3cccnc3s2)c1 | ? | -45 | -27 | 35
COc1ccc(Cn2nnnc2CN(Cc2cc3ccc(C)cc3[nH]c2=O)C2CCCC2)cc1 | -42 | nt | nt | nt
COc1ccc(-c2nc3c(C)cc(Br)cn3c2Cc2ccc(C)cc2)cc1OC | ? | 215 | 131 | 99
SMILES | PGC1a Ac signal | Hep G6PC suppr | PCK1 hep suppr | PGC1a hep suppr
COC(=O)/C(=C\Nc1cccc(Cl)c1C)c1ncc(C(F)(F)F)cc1Cl | -41 | nt | nt | nt
O=C(Nc1cccnc1)c1ccc(Br)s1 | ? | -8 | 27 | 47
CCn1c(=N)n(CC(=O)c2ccc(OC)c(OC)c2)c2ccccc21 | -46 | nt | nt | nt
O=C(/C=C/c1cccnc1)/C=C/c1cccnc1 | -81 | nt | nt | nt
C[C@@H]1CN([C@@H](C)CO)C(=O)c2c(c3ccccc3n2C)-c2ccccc2CO[C@@H]1CN(C)C(=O)c1ccccc1 | 76* | 22[23.5 µM] | 44[23.5 µM] | 169
CN(C)c1ccc(C=C2SC(=S)NC2=O)cc1 | -51 | nt | nt | nt
COc1ccc(N(C(=O)c2snc(C(N)=O)c2N)C(C(=O)NC2CCCCC2)c2ccc(C)o2)cc1 (stereo unspecified) | 62* | -14 | -45 | 37
CCCN(CCC)S(=O)(=O)c1ccc(C(=O)Nc2nnc(CSC)o2)cc1 | -45 | nt | nt | nt
CN(C)S(=O)(=O)c1cc(NC(=O)CN2CCc3ccccc32)ccc1Cl | -75 | nt | nt | nt
Cc1ccc(-c2nnc(Nc3ccc4c(c3)OCO4)c3ccccc23)cc1S(=O)(=O)NCCO | 94* | 44 | 113 | 63
COc1ccc(C(=O)Nc2cc(Cl)ccc2-n2cncn2)c(OC)c1OC | -47 | nt | nt | nt
c1ccc(C(c2nnnn2Cc2cccs2)N2CCN(C3CCCC3)CC2)cc1 (stereo unspecified) | -42 | 27 | 34 | 38
COc1cc(CNCCN2CCOCC2)ccc1OCc1ccc(Cl)cc1Cl | -101 | nt | nt | nt
O=C(NC(=S)Nc1ccccc1N1CCCC1)c1cccs1 | -51 | nt | nt | nt
O=S(=O)(c1cccc(F)c1)N1CCN(Cc2cc3c(cc2Br)OCCO3)CC1 | 108* | 1 | 53 | 112
C=CCN=C1S/C(=C/c2ccc([N+](=O)[O-])cc2)C(=O)N1CC=C | -42 | nt | nt | nt
O=S(=O)(c1ccc(Br)s1)N1CCN(Cc2ccc3c(c2)OCO3)CC1 | -47 | nt | nt | nt
O=C(O)c1cccn1Cc1ccccc1F | -54 | nt | nt | nt
O=C(C/C=N/OCc1c(Cl)cccc1Cl)c1cnc(-c2ccccc2)s1 | -47 | nt | nt | nt
Cc1nc2ccccc2n2c(O)c(CC(=O)O)cc12 | -41 | nt | nt | nt
CCCN(CC)c1ncnc2[nH]ncc12 | -44 | nt | nt | nt
O=C1C(N2CCOCC2)=C(n2nnc3ccccc32)C(=O)c2ccccc21 | -61 | nt | nt | nt
COc1cccc(N2CCN(c3ncnc4c3[nH]c3ccc(F)cc34)CC2C)c1 (stereo unspecified) | -77 | nt | nt | nt
CC1(C)CC(=O)C(N=Nc2cc(Cl)c(Cl)c(Cl)c2)=C(O)C1 | -48 | nt | nt | nt
O=C(NCCCN1CCOCC1)c1ccccc1N1C(=O)[C@@H]2Cc3c([nH]c4ccccc34)C(c3ccccc3)N2C1=O (stereo partly specified) | 320* | 230 | 83 | 63
SMILES | PGC1a Ac signal | Hep G6PC suppr | PCK1 hep suppr | PGC1a hep suppr
CC(C)NC(=O)Nc1ccc2c(c1)C(=O)N([C@@H](C)CO)C[C@H](C)[C@@H](CN(C)C(=O)CCC(F)(F)F)OCCCC[C@@H](C)O2 | -46 | nt | nt | nt
O=C(COc1ccc(Cl)cc1)NCCCNC(=O)c1cccnc1 | 112* | -17 | 11 | 58
COc1ccc(OCCc2nnc(N)s2)cc1 | -43 | nt | nt | nt
C[C@H]1CN([C@@H](C)CO)C(=O)c2cccc(NC(=O)Nc3cccc4ccccc34)c2O[C@H]1CN(C)Cc1ccc(C(=O)Nc2ccccc2N)cc1 | 81* | -38 | -11 | -13
CC(C)CC#Cc1ccc2c(c1)O[C@@H](CN(C)Cc1ccc3c(c1)OCO3)[C@H](C)CN([C@H](C)CO)S2(=O)=O | -53 | nt | nt | nt
CC(Nc1ccccc1)c1cc(Cl)ccc1O (stereo unspecified) | -48 | nt | nt | nt
CNC[C@H]1Oc2ccc(NC(=O)CCN3CCOCC3)cc2C(=O)N([C@H](C)CO)C[C@H]1C | -42 | nt | nt | nt
COc1ccc(-c2cnc3c(c2)C(=O)N([C@H](C)CO)C[C@@H](C)[C@H](CN(C)C(=O)C2CCC2)O3)cc1 | -56 | nt | nt | nt
C[C@H]1CN([C@@H](C)CO)C(=O)c2cccc(NC(=O)c3cnccn3)c2O[C@H]1CN(C)Cc1ccc(C(=O)Nc2ccccc2N)cc1 | 203* | -39 | -7.5 | 93
O=S(=O)(NC12CC3CC(CC(C3)C1)C2)c1ccc(F)cc1 | 60* | -27 | 28 | 50
CCOC(=O)N1CCC(N(CCN(C)C)C(=S)Nc2cccc(OC)c2)CC1 | -45 | nt | nt | nt
O=C(Cc1ccccc1)Nc1nc(-c2ccc(F)c(F)c2)cs1 | 62* | 70 | 59 | 83
Cc1ccc(-n2cccc2C(=S)N=P(N(C)C)(N(C)C)N(C)C)cc1 | -85 | nt | nt | nt
CCCOc1ccccc1C1C(C(=O)OC)=CN(C(C)C)C=C1C(=O)OC | -92 | nt | nt | nt
COc1ccc(-c2nc(N)c(C#N)c(-c3cccnc3)c2C)cc1 | ? | 2 | 7.5 | 40
O=S(=O)(c1ccc(N2CCC(c3ccc(Cl)cc3)=N2)cc1)N(CCO)CCO | -43 | nt | nt | nt
